Screening data from PubChem.
Measles CPE = protection of cells from measles virus; Measles virus-infected cells, CPE protection, absorbance; protection (pct of control), % at 4 µM; 140,000 tested, 1.5% active; in the data active = protection mostly above about 24%, no sharp cut-off; inactive = mostly below about 26%
Yeast life ext = yeast lifespan extension | 130,000 tested, 0.68% active | S. cerevisiae growth with nicotinamide, OD615; deaD strain in restrictive glucose medium | AID 775 | inhibition of the nicotinamide effect, % at 10 µM;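 active = inhibition above a set limit, placed 3 SD over the median of all compounds, cut at about 26% in these data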;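 note: 0% = nicotinamide-treated wells and 100% = cells grown without nicotinamide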
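Assay system: engineered S. cerevisiae DeaD replicative-lifespan strain, galactose-grown log-phase cells; Buffer or medium: CSMM-D glucose medium, restrictive; Probe or stimulus: nicotinamide 1.5 mM; Compound: single dose 10 µM compound, 0.25% DMSO; Schedule: 4 h preincubation then 48 h treatment at 30 °C; Technique: OD615 measurement.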
BB579 growth dn = chemicals that inhibit yeast BB579 growth in restrictive medium (lifespan-shortening candidates) | S. cerevisiae BB579 growth, OD615, 48 h | inhibition, % at 10 µM | 140,000 tested, 0.51% active;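 active = inhibition above a set limit, 3 SD over the mean compound inhibition, cut at about 44% in these data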
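controls = amphotericin B 10 µg/mL, positive | assay system = DeaD yeast strain BB579 | schedule = 48 h compound exposure at 30 °C after 4 h preincubation | detection = OD615 turbidity measurement | medium = restrictive CSMM-D medium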
sdo1 growth = restores growth of sdo1-depleted yeast | S. cerevisiae sdo1-depleted JHY4D growth rescue, OD600 30 h; active compounds read high; pdr5 snq2 efflux-pump mutant strain | z-score at 10 µM | 140,000 tested, 0.21% active | AID 817;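 active = z-score above 3 at both the 24 hr and the 30 hr optical density reads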;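 note: z-score against mean and SD of all compound wells on the same plate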
RAM network inh = yeast RAM network inhibition. inhibition, % at 50 µM. S. cerevisiae dse1pr::URA3 reporter, 5-FOA growth OD615, 2 d; analog-sensitive cbk1-as2 kinase mutant strain. AID 868. 190,000 tested, 1.8% active;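 active = inhibition above a set limit, 3 SD over mean compound inhibition, cut at about 8.4% in these data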;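 note: 0% = DMSO-only wells with no growth and 100% = 10 µM 1-NA-PP1 full growth; inhibition rescues growth on 5-FOA so higher OD means more RAM inhibition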
The depositor's hits bear a star; nt = no result given. A selection: hits, their analogues and other compounds. The true share with any hit is near 3.8%.

SMILES	Measles CPE	Yeast life ext	BB579 growth dn	sdo1 growth	RAM network inh
CCO[C@@H]1OC(C(=O)N2CCCCCCC2)=C[C@H](c2ccc(C(F)(F)F)cc2)[C@H]1CCCO	nt	nt	nt	nt	0
COc1cc(OC)c(NS(=O)(=O)c2ccc(Cl)c(C(=O)OC(C)C(=O)N3CCCC3)c2)cc1Cl (stereo not given)	2	-5	-26	0.32	2
O=C(c1ccc(Br)o1)N1CCc2ccccc21	nt	nt	nt	nt	1
CSCCC1COC(c2cccs2)=N1 (stereo not given)	nt	nt	nt	nt	0
O=C(Cc1ccc(S(=O)(=O)N2CCOCC2)s1)Nc1ccc2c(c1)CCC2	4	-4	-50	0.34	9.4*
O=C(COc1ccc(F)cc1)NCC1CCCO1 (stereo not given)	43*	-2	-33	1.2	0
CCC(=O)NNC(=O)CCC(=O)Nc1ccc(C)cc1C	nt	nt	nt	nt	0
O=C(COc1ccc2ccccc2c1)NCCNC(=O)COc1ccc2ccccc2c1	85*	5	-63	-0.64	4
CCn1c2ccccc2c2cc(NC(=O)c3cc(OC)cc(OC)c3)ccc21	2	-1	-30	-0.13	8.6*
Cc1cc(C)c(N2CCN(S(=O)(=O)N3CCCCCC3)CC2)c(C)c1	9	-6	-68	-0.79	11*
Clc1ccc(CSc2cc3c(nn2)-c2ccccc2CC3)cc1Cl	4	-5	-33	-0.44	10*
Cc1ccc(-c2cc(C)nc3ncnn23)cc1	47*	-9	-4	-0.67	1
Cc1ccc(-c2cc(-c3ccccc3Cl)[nH]n2)c(O)c1	11	-19	92*	-2.7	0
CCCn1c2c(c(O)c(C(=O)Nc3ccc(OC)cc3)c1=O)CCCC2	6	51	-89	0.17	9.2*
CCCn1c(SCC(=O)N2c3ccccc3Sc3ccccc32)nc2ccccc21	33*	-2	-39	0.16	7
N=C1C(c2nc3ccccc3s2)=C(O)CN1NC(=O)c1c[nH]c2ccccc12	nt	nt	nt	nt	8.5*
N#Cc1c(C(F)(F)F)cc(C2CC2)[nH]c1=O	15	-5	6	0.5	1
NC(=O)c1cccc(S(=O)(=O)N2CCCCC2)c1	13	-4	-8	0.53	-1
Cc1ccc(NC(=O)c2ccccc2OCC(=O)Nc2cccc(Cl)c2C)nc1	nt	nt	nt	nt	2
Cc1ccc(SCc2ccc(C(=O)Nc3ccccc3Br)cc2)cc1	11	11	-30	-0.71	5
CCCCN1C(=O)c2ccc(C(=O)NCCN3C(=O)S/C(=C\c4cccnc4)C3=O)cc2C1=O	7	-5	-10	-1.3	1
CCNC(=S)N/N=C/c1cn(Cc2ccc(F)cc2)c2ccccc12	29*	-7	-16	-1.3	0
CCC(=O)N1CCN(c2ccc(OC)cc2[N+](=O)[O-])CC1	14	-7	-19	-0.03	1
CC(C)(C)NC(=O)Nc1ccc2nccnc2c1	20	-12	4	0.42	2
Clc1cccc(CSc2nnc(-c3sccc3-n3cccc3)o2)c1	10	-9	-13	-1.2	8.9*
SMILES	Measles CPE	Yeast life ext	BB579 growth dn	sdo1 growth	RAM network inh
CSc1nc(C)c2c(n1)N(c1ccc(C(C)C)cc1)CC2	25	-23	-10	-1.3	0
Clc1ccc(COc2ccccc2CNCc2cccnc2)cc1	2	49*	-14	0.77	2
COc1ccc(N2CCN(C(=O)CC34CC5CC(CC(C5)C3)C4)CC2)c([N+](=O)[O-])c1	4	1	-32	-1	10.0*
Cc1ccc(-c2[nH]nc(N)c2N=Nc2ccccc2C)cc1	5	-38	52*	-1.9	2
Cc1ccc(-c2cc(-c3ccccc3[N+](=O)[O-])[nH]n2)c(O)c1	4	-11	-27	-2	2
CCNC(=O)C(Sc1ccccc1)c1ccccc1 (stereo not given)	30*	nt	-27	0.43	0
CCn1c2ccccc2c2cc(NC(=O)COc3ccc(OC)cc3)ccc21	14	-13	-20	-0.44	5
CC[n+]1c(/C=C2\C=C(C)CC(C)(C)C2)sc2ccccc21	13	40*	-15	-1	2
CN(C)C(=O)C1CCC(=O)N1Cc1cccs1 (stereo not given)	nt	nt	nt	nt	1
CC(=O)c1c(OC(=O)c2ccc(C)cc2)c2ccccc2n1C	71*	-19	-4	-1.1	3
O=C(Cn1cnc2c(nnn2Cc2ccccc2)c1=O)N1CCCc2ccccc21	11	-7	-28	-0.26	5
Cc1nn(Cc2ccccc2)c(C)c1NC(=O)CSc1nc(-c2ccccc2)nc2c1cnn2-c1ccccc1	6	-23	-55	-1.1	2
N#CCOc1nc(N2CCCCC2)nc(N2CCCCC2)n1	nt	nt	nt	nt	-1
Cn1c(=O)c2c(nc(SCC(=O)c3cccs3)n2Cc2ccc(F)cc2)n(C)c1=O	8	-8	-61	-1.1	2
CCc1cccc2c(C(=O)COC(=O)c3ccc([N+](=O)[O-])s3)c[nH]c12	4	-9	98*	-2.1	3
COC(=O)c1ccc(N2CCN(C)CC2)c(NC(=O)c2cccnc2)c1	nt	nt	nt	nt	2
N#Cc1c(-c2ccccc2F)cc(C2CC2)nc1SCC(=O)c1cccs1	29	-3	-40	-1	3
COc1ccccc1N1CCN(Cc2cccs2)CC1	96*	-6	-11	0.2	0
CCc1nnc(NS(=O)(=O)c2ccc(N=CC3=C(O)CC(C)(C)CC3=O)cc2)s1	nt	nt	nt	nt	4
CC(C)Oc1ccc(CNC2CCOC(C)(C)C2)cc1 (stereo not given)	12	-6	-25	0.83	0
Cc1cc(C(=O)OCC(=O)Nc2nc(-c3ccccc3)cs2)c(C)o1	12	-1	-46	-0.1	2
CCCC[n+]1c(-c2ccc(Cl)cc2Cl)csc1Nc1ccccc1	22	32*	-25	0.03	0
COC(=O)C(C)Sc1nc2c(cnn2-c2ccc(C)cc2)c(=O)[nH]1 (stereo not given)	59*	-19	-24	-1.7	1
O=C(CCC1CCCCC1)Nc1ccccc1C(=O)N1CCOCC1	nt	nt	nt	nt	0
CCN1N=C(c2cc(Cl)sc2Cl)CSC1=O	8	nt	-32	-0.44	0
COC(=O)CSc1nnc(Cc2cc(=O)[nH]c(=O)[nH]2)n1-c1cccc(OC)c1	23	-20	-23	1.5	-1
Cc1cc2ccccc2n1CCNC(=O)C(C)Oc1ccccc1 (stereo not given)	5	-12	-22	0	8.7*
COc1ccc(COC(=O)Nc2cn(C)nc2C(F)(F)F)cc1	nt	nt	nt	nt	0
COC(=O)c1cc(OC)c(OC)cc1NC(=O)C(C)Sc1ccc(C)cc1 (stereo not given)	1	-1	-42	-0.85	3
Cc1cccc(OCCNC(=O)c2ccc(Oc3ccc(C(F)(F)F)cc3[N+](=O)[O-])cc2)c1	14	0	-38	-1.3	6
